Only some compounds are listed: those with a hit (about 2.6% of all), similar ones and a draw of the others.
SENP8 block-1 = SENP8 protease inhibitors, primary screen, biochemical, luminescence; Sentrin-specific protease 8 (Homo sapiens), Q96LD8; purified SENP8, Z-RLRGG-aminoluciferin cleavage; inhibition, % at 10 µM; 330,000 tested, 1.2% active; AID 2540, 2010; in the data active = inhibition above about 50%
Target sequence (Q96LD8 whole entry, looked up): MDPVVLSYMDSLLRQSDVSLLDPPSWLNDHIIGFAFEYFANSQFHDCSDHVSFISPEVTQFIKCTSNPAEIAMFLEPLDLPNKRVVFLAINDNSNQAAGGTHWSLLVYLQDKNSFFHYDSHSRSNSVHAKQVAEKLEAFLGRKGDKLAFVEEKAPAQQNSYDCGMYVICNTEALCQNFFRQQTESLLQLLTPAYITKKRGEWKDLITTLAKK
Platelet DG rel = inhibitors of platelet dense granule secretion, primary screen, cell-based, MLPCN, human platelets | human platelet-rich plasma, SFLLRN dense granule ATP release, luminescence | inhibition, %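 (compounds screened at 7.5 µM in platelet-rich plasma)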 | 300,000 tested, 0.22% active;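 active = mean replicate score, as percent of positive control, at or above 50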
SENP6 block = SENP6 protease inhibitors, primary screen, biochemical, luminescence, uHTS; inhibition, % at 10 µM; Sentrin-specific protease 6 (Homo sapiens), Q9GZR1; 330,000 tested, 1.8% active; AID 2599, 2010; Recombinant SENP6 catalytic domain, aminoluciferin luminescence;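 active = inhibition above about 50% at the single tested dose, limit read from the data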;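 note: plate controls were DMSO wells with enzyme for no effect and DMSO wells lacking enzyme for full effect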
SENP1 FRET inh = human SENP1 catalytic domain inhibitors, primary screen, biochemical, FRET, uHTS; 360,000 tested, 0.21% active; inhibition, % at 10 µM; recombinant SENP1 catalytic domain, CyPet-SUMO1-YPet FRET cleavage; Sentrin-specific protease 1 (Homo sapiens), Q9P0U3; AID 624204, 2012;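 active = inhibition at least 30% at 10 µM, raw YFP signal under a set limit, fluorescence ratio 0.5 to 1.5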;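 note: 0% = enzyme with DMSO and 100% = no enzyme wells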
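System: Recombinant human SENP1 catalytic domain, His6-tagged | Incubation: Enzyme reaction for 50 min at room temperature, dark | Medium: Tris pH 8 with BME, BSA, NP40 and catalase | Also added: 25 nM SUMO1 FRET substrate | Compound: 10 µM single point, 0.5% DMSO | Measured by: FRET fluorescence in CFP and YFP emission channels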
SENP7 inh = SENP7 protease inhibitors, primary screen, biochemical, luminescence, uHTS; 330,000 tested, 1.5% active; inhibition, % at 5 µM; recombinant SENP7, Z-RLRGG-aminoluciferin luminescence, 40 min;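 active = inhibition above about 50% at the single test dose, limit read from the data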;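 note: plate controls were DMSO with enzyme for no effect and no enzyme buffer wells for full effect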
Target sequence (Q9BQF6 706-1050 limits assumed): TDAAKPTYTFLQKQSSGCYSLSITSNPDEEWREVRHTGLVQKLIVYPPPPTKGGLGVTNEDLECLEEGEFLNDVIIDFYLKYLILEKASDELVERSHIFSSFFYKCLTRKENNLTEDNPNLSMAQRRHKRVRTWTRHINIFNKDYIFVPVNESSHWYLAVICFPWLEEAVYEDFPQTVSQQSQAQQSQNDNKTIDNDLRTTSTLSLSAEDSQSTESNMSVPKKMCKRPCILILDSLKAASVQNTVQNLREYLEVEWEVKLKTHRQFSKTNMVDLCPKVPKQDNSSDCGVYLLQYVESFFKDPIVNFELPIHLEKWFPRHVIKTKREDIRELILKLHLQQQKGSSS
SENP8 block-2 = human SENP8 protease inhibitors, primary screen, biochemical, fluorescence, Nedd8 protein substrate, uHTS; Sentrin-specific protease 8 (Homo sapiens), Q96LD8; recombinant SENP8; inhibition, % at 20 µM; 360,000 tested, 0.64% active; AID 602440, 2012; in the data active = inhibition mostly above about 40%, no sharp cut-off; inactive = mostly below about 27%
SENP8 inh conf = human SENP8 protease inhibitors, confirmation, biochemical, Nedd8 protein substrate, single concentration; shares compounds with SENP8 block-2; purified SENP8, Nedd8-AMC/pro-Nedd8 cleavage fluorescence, 30 min; inhibition, % at 25 µM; 1,400 tested, 15% active; AID 624319, 2012; in the data active = inhibition mostly above about 39%, no sharp cut-off; inactive = mostly below about 34%
An asterisk follows results filed as active; x = no result given.

SMILES | SENP8 block-1 | Platelet DG rel | SENP6 block | SENP1 FRET inh | SENP7 inh | SENP8 block-2 | SENP8 inh conf
CN(C)c1ccc(NC(=O)CSc2nc3c(c(=O)[nH]2)CCCC3)cc1 | 4 | -1 | 13 | 1 | 3 | 45* | 18
Cc1cccc(C(=O)NCC(=O)N2CCN(c3ccccn3)CC2)c1 | 2 | x | 4 | -1 | 7 | -42 | x
CN(CC(=O)Nc1cccc(F)c1)CC(=O)Nc1ccc(Cl)cc1[N+](=O)[O-] | -2 | -2 | 13 | 1 | 10 | 42* | 16
CC(=O)c1ccc(S(=O)(=O)NC2CC(=O)N(c3ccc(C)c(C)c3)C2)cc1 (stereo not given) | 5 | 7 | 3 | 3 | 3 | 15 | x
Cc1ccc(CN=Cc2[nH]c3ccc(Br)c(Cl)c3c2O)cc1 | 1 | 0 | 23 | -34 | 1 | 44* | 40
Cc1cc(O)c(C(C)C)cc1N=Cc1ccccc1O | 3 | 5 | 0 | 8 | 7 | 82* | 24
CCOc1ccc(N(CC(=O)NCc2ccccc2)S(C)(=O)=O)cc1 | 2 | 10 | -11 | -1 | 11 | 48* | 28
Cc1ccc(CNC(=O)[C@H]2O[C@@H](n3ccc(N)nc3=O)[C@H](O)[C@@H]2O)o1 | x | x | x | 2 | x | 22 | x
COc1ccc(C=C2c3ccccc3C(=O)c3ccccc32)c(OC)c1 | -9 | 5 | -26 | 2 | -1 | 26 | x
C/C(=C\C(=O)c1ccc(Br)cc1)Nc1cccc(Cl)c1 | -13 | x | 5 | 2 | -2 | 40* | -12
O=C(O)c1ccc(Cl)c(S(=O)(=O)NCc2ccco2)c1 | -13 | 4 | -10 | 2 | 4 | 43* | -8
CC(=O)c1ccc(S(=O)(=O)N2CCCC(N(C)CCc3ccccn3)C2)cc1 (stereo not given) | 7 | 10 | 7 | -4 | 1 | -9 | x
COc1ccc2c(c1)C(=O)N(c1ccc(C)cc1C)C(=O)C2 | -6 | 1 | 19 | -22 | -1 | 2 | x
O=c1[nH]c(CN2CCN(c3ccccn3)CC2)nc2c(Br)cc(Br)cc12 | -11 | 23 | -20 | -3 | -9 | 44* | 5
O=C(CNC(=O)c1ccccc1F)N/N=C/c1cccs1 | -11 | -3 | -28 | 0 | -5 | 42* | 11
CCOC(=O)Nc1nnc(-c2ccccc2OC)s1 | -9 | 11 | -22 | -1 | 5 | -173 | x
CN(C)c1ccc(NC(=S)NC(=O)/C=C/c2ccc(Cl)cc2)cc1 | 17 | 0 | -10 | 6 | 6 | 41* | 26
CCOC(=O)c1ccc(-n2c(CN3CCN(CC)CC3)nc3ccc([N+](=O)[O-])cc3c2=O)cc1 | 9 | -8 | 4 | -5 | 8 | 41* | 15
COC(=O)CCCC1=CC2=CC(=O)C(C)(OC(=O)c3cccs3)C(=O)C2=CN1CCc1ccccn1 (stereo not given) | -5 | -2 | 8 | -29 | -8 | 40* | 60*
Cc1ccc2c(c1)c1c3n2CCN(C(=O)CN2CCN(C)CC2)C3CCC1 (stereo not given) | 1 | -4 | 3 | 3 | 6 | -118 | x
COc1cc(OC)cc(C(=O)NC(=S)Nc2ccc(N3CCCC3)cc2)c1 | -3 | 11 | 3 | 2 | -2 | 43* | 28
Cc1ccccc1NC(=O)c1ccc2c(c1)C(=O)N(CC(C)C)C2=O | 1 | -1 | 13 | 1 | 15 | 8 | x
Cc1ccc(C(=O)C(C)OC(=O)CCN=C2NS(=O)(=O)c3ccccc32)cc1 (stereo not given) | -8 | -13 | -13 | 1 | 1 | 46* | -4
CN(N=O)c1ccc(C=C2C=Cc3ccccc32)cc1 | x | x | x | 9 | x | 51* | 3
Nc1ncc([N+](=O)[O-])c(Oc2ccccc2F)n1 | 0 | 1 | -46 | 1 | -3 | 49* | 9
SMILES | SENP8 block-1 | Platelet DG rel | SENP6 block | SENP1 FRET inh | SENP7 inh | SENP8 block-2 | SENP8 inh conf
CCCC(C)C(=O)Nc1ccc(Cl)cc1Cl (stereo not given) | -5 | 12 | 3 | 1 | -1 | 10 | x
COCCNC(=S)NN=C1CCCCC1 | 7 | 2 | -5 | 2 | 7 | 46* | 14
O=C(C1CCN(S(=O)(=O)c2ccccc2)CC1)N1CCCCC1 | -8 | -34 | 0 | 1 | -8 | -5 | x
CC(C)OC(=O)c1cc2ccccc2[nH]1 | -6 | 2 | -6 | 2 | 1 | 0 | x
COCCCN1C(=O)C(=O)/C(=C(/O)c2ccc(S(=O)(=O)N3CCCCC3)cc2)C1c1ccc(O)c(OC)c1 (stereo not given) | 2 | 5 | 14 | 5 | 0 | 12 | x
c1ccc(-c2nc(-c3ccccn3)nc(-c3ccccn3)n2)nc1 | -14 | -26 | -15 | -1 | -12 | 0 | x
CCOC(=O)c1c(C)nc2c(c1-c1cc(OC)ccc1OC)C(=O)c1ccccc1-2 | -4 | -6 | 1 | 1 | -7 | 23 | x
COc1cc(Cl)cc(CN2CCC(CCC(=O)NC3CC3)CC2)c1OC | -4 | -4 | 0 | 1 | 8 | 11 | x
CC(C)=CCc1c(O)cc2c(c1O)C(=O)CC(c1ccccc1)O2 (stereo not given) | -11 | 1 | -14 | 2 | 6 | 42* | 14
O=C(Cn1ccc([N+](=O)[O-])n1)NCc1nc2ccccc2[nH]1 | -3 | -1 | -9 | -2 | -2 | -1 | x
Cc1[nH][nH]c(=O)c1C(c1ccc(-c2cccc(C(=O)O)c2)o1)c1c(C)[nH][nH]c1=O | 19 | -2 | 39 | 0 | 16 | 52* | 70*
CC(=O)OC(C(=O)Nc1nncs1)c1ccccc1 (stereo not given) | x | x | x | 0 | x | 11 | x
CCc1cccc(NC(=O)CN(c2ccc(C)cc2)S(=O)(=O)c2c(C)noc2C)c1 | -10 | 19 | 17 | 1 | 2 | 12 | x
Cc1cc2nc(-c3ccco3)c(Cc3cccc(Cl)c3)n2c(C)c1Br | x | x | x | -4 | x | 1 | x
CCC(C)[C@H](NS(=O)(=O)c1ccc(C)cc1)C(=O)N1CCC(C(=O)N2CCC(C(=O)OC)CC2)CC1 (stereo not given in full) | -3 | 18 | 13 | 2 | 6 | 46* | 3
CC1=NN(c2ccc(C)cc2C)C(=O)C1C(c1ccccc1O)C1C(=O)N(c2ccc(C)cc2C)N=C1C (stereo not given) | 15 | 31 | 44 | 4 | 27 | 58* | 57*

Compound activity as filed in PubChem BioAssay.
